# Laboratory results: ChEMBL document CHEMBL5150070, “Tricyclic SpiroLactams Kill Mycobacteria In Vitro and In Vivo by Inhibiting Type II NADH Dehydrogenases” (J Med Chem, 2022)
# The source made the active and inactive calls. No cut-off for these calls is given here.
# How the values were obtained:
# [1] = tested on: Mycobacterium tuberculosis; assay: Antimycobacterial activity against Mycobacterium tuberculosis H37Rv infected in human A-THP1 macrophages assessed as viability of infected macrophages incubated for 96 hrs by fluorescence microplate assay; format: functional, organism-based
# Method in brief: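 THP-1 cells differentiated with 50 ng/mL PMA for 72 h, infected with log-phase H37Rv (MOI 10, 2 h), and extracellular bacteria killed with 50 µg/mL amikacin for 1 h. Cells detached and seeded at 5×10⁵/mL in RPMI-10% FBS with PMA onto pre-dispensed compound, 96 h at 37°C, 5% CO₂. Macrophage viability by 0.05% resazurin fluorescence.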
# Mycobacterium marinum [2] = assay: In vivo antimycobacterial efficacy in Mycobacterium marinum expressing Wasabi infected zebrafish larvae assessed as prolongation of survival time at 4.8 uM treated for 4 days after 1 day post infection; format: functional; conditions: time 4 day
# Mycobacterium marinum [3] = assay: In vivo antimycobacterial efficacy in Mycobacterium marinum expressing Wasabi infected zebrafish larvae assessed as prevention of bacterial infection foci at 0.25 to 2 ug/ml treated for 2 to 4 days after 1 day post infection; format: functional, organism-based; conditions: dose 0.25-2 µg/ml, time 2-4 day
# Method in brief: (§1)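 Golden mutant or Tg(mpeg1:mCherry) zebrafish embryos were dechorionated and anaesthetised in 0.016% tricaine. At 30 hpf, 2–3 nL containing about 200–250 cfu of Wasabi-expressing M. marinum M (pTEC15) was injected into the caudal vein. The inoculum was confirmed by plating on 7H10. Embryos were kept in E3 at 28.5 °C, 12 per well, to follow infection and survival.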
# Mycobacterium avium = assay: Antibiotic activity against Mycobacterium avium TMC 724, ATCC-25291 assessed as reduction in bacterial cell growth by measuring resazurin reduction incubated for 6 days by fluorescence microplate based assay; format: functional; conditions: TMC 724, ATCC-25291, 144 h, time 6 day
# [4] = tested on: Mycobacterium tuberculosis; assay: Bactericidal activity against Non-replicating Mycobacterium tuberculosis ss18b-lux assessed as decrease in colony forming unit measured at 4.8 uM after 1 weeks; format: functional
# Method in brief: (§2)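 Streptomycin-dependent 18b-lux starved of streptomycin for 14 days (OD600 reset to 0.2 on days 7 and 13) to become non-replicating. Diluted to OD600 0.15 on dispensed compound and held at 37°C. On day 7, active wells plated on 7H11-OADC with 50 µg/mL streptomycin and incubated up to 8 weeks for cfu.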
# [5] = tested on: Mycobacterium tuberculosis; assay: Bactericidal activity against replicating Mycobacterium tuberculosis H37Rv assessed as reduction in colony forming unit measured at 2 to 4 times of MIC after 1 to 2 weeks; format: functional; conditions: time 1-2 weeks
# Method in brief: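 Mid-log H37Rv in 7H9-GTy-OADC diluted to OD600 0.02 (~1×10⁶ cfu/mL) and exposed to compound in 96-well replica plates for 1 or 2 weeks. For the 3 lowest concentrations without visible growth, serial 10-fold dilutions plated on 7H11-OADC and cfu counted over 6 weeks at 37°C. Four independent experiments; log10 cfu/mL ± SD.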
# [6] = Metabolic stability in mouse liver microsomes; format: ADME, Microsome
# [7] = tested on: Mycobacterium tuberculosis; assay: Antimycobacterial activity against Mycobacterium tuberculosis H37Rv assessed as reduction in bacterial cell growth by measuring resazurin reduction incubated for 6 days by fluorescence microplate based assay; format: functional; conditions: time 6 day
# Mycobacterium marinum [8] = assay: In vivo antimycobacterial efficacy in Mycobacterium marinum expressing Wasabi infected zebrafish larvae assessed as prolongation of survival treated for 4 days after 1 day post infection; format: functional, organism-based; conditions: dose 0.3-1.2 µM, time 4.0 day, DDE = dose-dependent effect; method in brief: as §1
# [9] = tested on: Mycobacterium tuberculosis; assay: Bactericidal activity against Non-replicating Mycobacterium tuberculosis ss18b-lux model assessed as decrease in luminescence at 10 to 10000 nM; format: functional, organism-based; conditions: dose 10-10000 nM, TDE = time-dependent effect
# Method in brief: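 Non-replicating streptomycin-starved 18b-lux (14-day starvation) diluted to OD600 0.15 in white 96-well plates with compound and incubated at 37°C. Luminescence read on days 1, 2, 5 and 7 and expressed relative to no-antibiotic controls (n ≥ 3).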
# [10] = tested on: Mycobacteroides abscessus; assay: Antibiotic activity against Mycobacterium abscessus CIP104536, Smooth variant assessed as reduction in bacterial cell growth by measuring resazurin reduction incubated for 6 days by fluorescence microplate based assay; format: functional; conditions: 144 h, time 6 day
# Mycobacterium marinum [11] = assay: In vivo antimycobacterial efficacy in Mycobacterium marinum expressing Wasabi infected zebrafish larvae assessed as prevention of bacterial load using fluorescence pixel count determination at 0.5 ug/ml treated for 2 to 4 days after 1 day post infection; format: functional, organism-based; conditions: dose 0.5 µg/ml, time 2-4 day; method in brief: as §1
# Mycobacterium marinum [12] = assay: Antibiotic activity against Mycobacterium marinum M strain assessed as reduction in bacterial cell growth by measuring resazurin reduction incubated for 6 days by fluorescence microplate based assay; format: functional; conditions: 144 h, time 6 day
# Staphylococcus aureus = assay: Antibiotic activity against Staphylococcus aureus SH1000 assessed as reduction in bacterial cell growth by measuring resazurin reduction incubated for 6 days by fluorescence microplate based assay; format: functional; conditions: SH1000, 144 h, time 6 day
# Method in brief: (§3)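 E. coli BW25113, E. coli ΔtolC and S. aureus SH1000 were cultured and tested in cation-adjusted Mueller Hinton II broth. Viability was read by adding resazurin and measuring resorufin fluorescence at Ex 530 nm / Em 590 nm.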
# Pseudomonas aeruginosa = assay: Antibiotic activity against Pseudomonas aeruginosa POA1 assessed as reduction in bacterial cell growth by measuring resazurin reduction incubated for 6 days by fluorescence microplate based assay; format: functional; conditions: POA1, 144 h, time 6 day
# [13] = tested on: Mycolicibacterium smegmatis; assay: Antibiotic activity against Mycobacterium smegmatis mc2155 assessed as reduction in bacterial cell growth by measuring resazurin reduction incubated for 6 days by fluorescence microplate based assay; format: functional; conditions: mc2155, 144 h, time 6 day
# [14] = tested on: Mycobacterium tuberculosis; assay: Inhibition of Ndh2 in Mycobacterium tuberculosis assessed as decrease in ATP concentration measured after 24 hrs; conditions: DDE = dose-dependent effect
# Method in brief: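 Log-phase H37Rv diluted to OD600 0.01 in complete 7H9 and exposed in 96-well plates to compound added from a 100× DMSO stock, at 37°C. ATP measured with BacTiter-Glo luminescence after 4 and 24 h; three independent experiments.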
# [15] = Octanol/PBS partition coefficient, logD of compound at pH 7.4 measured after 2 hrs by shake flask method; format: physicochemical; conditions: octanol/water, pH 7.4, 2 h
# Method in brief: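 A 10 mM DMSO stock was diluted 50-fold into 1:1 octanol:PBS pH 7.4 and shaken gently for 2 h at room temperature. Each phase was diluted 50-fold in MeOH and quantified by LC-MS/MS. LogD = log of the octanol/PBS concentration ratio from mass signals. Run in triplicate.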
# Escherichia coli [16] = assay: Antibiotic activity against Escherichia coli deltatolC BW25113 deltatolC assessed as reduction in bacterial cell growth by measuring resazurin reduction incubated for 6 days by fluorescence microplate based assay; format: functional; conditions: 144 h, time 6 day; method in brief: as §3
# Mycobacterium marinum [17] = assay: In vivo antimycobacterial efficacy in Mycobacterium marinum expressing Wasabi infected zebrafish larvae assessed as prolongation of survival at 9.6 uM treated for 4 days after 1 day post infection; format: functional, organism-based; conditions: time 4.0 day; method in brief: as §1
# Bacillus subtilis = assay: Antibiotic activity against Bacillus subtilis ATCC6633 assessed as reduction in bacterial cell growth by measuring resazurin reduction incubated for 6 days by fluorescence microplate based assay; format: functional; conditions: ATCC6633, 144 h, time 6 day
# Mycobacterium marinum [18] = assay: in vivo antimycobacterial efficacy in Mycobacterium marinum infected zebrafish larvae assessed as reduction in bacterial burden at 0.25 to 2 micog/ml measured after 2 to 4 days off post infection; format: functional, organism-based; conditions: time 2-4 day
# [19] = Toxicity in noninfected zebrafish larvae assessed as larval development; set-up: species or system Danio rerio; conditions: in vivo
# Acinetobacter baumannii = assay: Antibiotic activity against Acinetobacter baumannii LMG-17978 assessed as reduction in bacterial cell growth by measuring resazurin reduction incubated for 6 days by fluorescence microplate based assay; format: functional; conditions: LMG-17978, 144 h, time 6 day
# [20] = tested on: Mycobacterium tuberculosis; assay: Antibiotic activity against Mycobacterium tuberculosis H37Rv assessed as reduction in bacterial cell growth by measuring resazurin reduction incubated for 6 days by fluorescence microplate based assay; format: functional; conditions: 144 h, time 6 day
# [21] = tested on: Mycobacterium tuberculosis; assay: Inhibition of Ndh2 in Mycobacterium tuberculosis assessed as increase in NADH/NAD+ ratio at 600 nM measured after 24 hrs
# Method in brief: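 Mid-log H37Rv diluted to OD600 0.3 and exposed to compound at 37°C for 2 and 24 h. Pellets extracted in 0.2 M HCl (NAD⁺) or 0.2 M NaOH (NADH), bead-milled, heated 55°C 10 min, neutralised. NAD/NADH-Glo luminescence read against an NADH standard curve, corrected for OD600. Three independent experiments, duplicate technical replicates.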
# [22] = tested on: Mycobacteroides abscessus; assay: Antibiotic activity against Mycobacterium abscessus CIP104536, Rough variant assessed as reduction in bacterial cell growth by measuring resazurin reduction incubated for 6 days by fluorescence microplate based assay; format: functional; conditions: 144 h, time 6 day
# Klebsiella pneumoniae = assay: Antibiotic activity against Klebsiella pneumoniae LMG 2095 assessed as reduction in bacterial cell growth by measuring resazurin reduction incubated for 6 days by fluorescence microplate based assay; format: functional; conditions: LMG 2095, 144 h, time 6 day
# [23] = tested on: Mycobacterium tuberculosis; assay: Bactericidal activity against Non-replicating Mycobacterium tuberculosis ss18b-lux assessed as bacterial killing by measuring CFU after 1 week; format: functional, organism-based; conditions: time 1.0 weeks, DDE = dose-dependent effect; method in brief: as §2
# [24] = Toxicity in noninfected zebrafish larvae assessed as toxic effect; set-up: species or system Danio rerio; conditions: in vivo
# Escherichia coli [25] = assay: Antibiotic activity against Escherichia coli BW25113 assessed as reduction in bacterial cell growth by measuring resazurin reduction incubated for 6 days by fluorescence microplate based assay; format: functional; conditions: BW25113, 144 h, time 6 day; method in brief: as §3
# [26] = molecular target: T1, Type II NADH:quinone oxidoreductase NdhA (Mycobacterium tuberculosis, UniProt P95200); assay: Inhibition of Mycobacterium smegmatis MC2 155 recombinant ndhA assessed as rate of NADH oxidation in the presence of an electron acceptor menadione; set-up: species or system Mycolicibacterium smegmatis
# T1 sequence (P95200 whole entry): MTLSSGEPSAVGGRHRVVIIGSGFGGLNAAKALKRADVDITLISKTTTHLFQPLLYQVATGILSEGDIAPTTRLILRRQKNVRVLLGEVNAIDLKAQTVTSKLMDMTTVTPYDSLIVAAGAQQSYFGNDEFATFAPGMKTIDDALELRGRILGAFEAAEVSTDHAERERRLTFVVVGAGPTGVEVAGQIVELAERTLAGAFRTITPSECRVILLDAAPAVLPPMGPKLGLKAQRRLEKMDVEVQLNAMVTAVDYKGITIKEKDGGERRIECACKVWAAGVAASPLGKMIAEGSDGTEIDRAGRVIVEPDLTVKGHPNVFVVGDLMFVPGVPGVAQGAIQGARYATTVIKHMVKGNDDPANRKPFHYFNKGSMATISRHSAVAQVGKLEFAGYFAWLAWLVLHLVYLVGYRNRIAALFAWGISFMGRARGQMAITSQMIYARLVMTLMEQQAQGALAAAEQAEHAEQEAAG
# [27] = molecular target: Type II NADH:quinone oxidoreductase Ndh (Mycobacterium tuberculosis, UniProt P95160); assay: Inhibition of Mycobacterium tuberculosis recombinant type II NADH dehydrogenase ndh expressed in Escherichia coli assessed as rate of NADH oxidation in the presence of an electron acceptor menadione
# Chain of Type II NADH:quinone oxidoreductase Ndh (P95160 whole entry): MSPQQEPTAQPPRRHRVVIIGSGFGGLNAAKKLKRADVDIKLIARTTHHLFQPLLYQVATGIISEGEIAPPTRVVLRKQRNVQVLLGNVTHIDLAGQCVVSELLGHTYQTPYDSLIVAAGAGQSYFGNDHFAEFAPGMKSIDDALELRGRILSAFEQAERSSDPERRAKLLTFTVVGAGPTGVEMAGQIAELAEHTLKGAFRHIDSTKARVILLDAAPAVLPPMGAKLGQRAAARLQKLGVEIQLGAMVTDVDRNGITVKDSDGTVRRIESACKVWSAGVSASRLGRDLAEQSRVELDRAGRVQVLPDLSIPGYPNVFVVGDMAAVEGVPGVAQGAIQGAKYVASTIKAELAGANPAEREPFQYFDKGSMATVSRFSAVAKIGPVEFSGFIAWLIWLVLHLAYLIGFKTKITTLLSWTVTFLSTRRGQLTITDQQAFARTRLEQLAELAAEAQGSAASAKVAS
# Method in brief: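 Purified N-terminal MBP-tagged Mtb Ndh (Rv1854c) expressed in E. coli, 70 nM, with 500 µM NADH in 50 mM HEPES pH 7.1 (K₂HPO₄). Compound pre-incubated 15 min at 25°C, reaction started with 100 µM menadione. NADH oxidation followed at 340 nm every 60 s. Rate taken from linear slope; IC50 is the mean ± SD of at least 3 independent experiments.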
structure (smiles),measurement,setting,value
CC(C)[C@H]1CO[C@]23CCN(Cc4ccc(OC(F)(F)F)cc4)C[C@H]2CCC(=O)N13,IC50,[1],0.36 µM
same,Time,Mycobacterium marinum [2],3 days
same,Activity,Mycobacterium marinum [3],Active
same,MIC,Mycobacterium avium,0.38 µM
same,Activity,[4],1 log10CFU
same,Activity,[5],0.8 log10CFU
same,Drug metabolism,[6],Metabolite_Detected
same,MIC98,[7],0.13 µM
same,Activity,Mycobacterium marinum [8],Dde
same,Activity,[9],Tde
same,MIC,[10],8.1 µM
same,Activity,Mycobacterium marinum [11],Active
same,MIC,Mycobacterium marinum [12],0.16 µM
same,MIC,Staphylococcus aureus,> 100 µM
same,MIC,Pseudomonas aeruginosa,> 100 µM
same,MIC,[13],1.3 µM
same,inhibition,[14],Dde
same,logD,[15],3.9
same,MIC,Escherichia coli [16],100 µM
same,Activity,Mycobacterium marinum [17],Active
same,MIC,Bacillus subtilis,> 100 µM
same,Activity,Mycobacterium marinum [18],Active
same,Activity,[19],Non-Toxic
same,MIC,Acinetobacter baumannii,> 100 µM
same,MIC,[20],0.13 µM
same,inhibition,[21],Active
same,MIC,[22],8.1 µM
same,MIC,Klebsiella pneumoniae,> 100 µM
same,Activity,[23],Dde
same,Activity,[24],Non-Toxic
same,MIC,Escherichia coli [25],> 100 µM
CC(C)[C@H]1CO[C@]23CCN(Cc4ccc(Cl)cc4)C[C@H]2CCC(=O)N13,IC50,[26],0.096 µM
same,MIC98,[7],0.25 µM
same,IC50,[27],0.028 µM
O=C1CC[C@@H]2CN(Cc3ccccc3)CC[C@@]23OC[C@H](C2CC2)N13,MIC98,[7],37.5 µM
Cc1ccc(CN2CC[C@]34OC[C@H](C(C)C)N3C(=O)CC[C@@H]4C2)cc1,MIC98,[7],1.7 µM
C[C@H]1CO[C@]23CCN(Cc4ccccc4)C[C@H]2CCC(=O)N13,MIC98,[7],>100 µM
